# In article PMC3569859 (Bioorganic & medicinal chemistry, 2008):
# Test system: sodium currents expressed in rat hippocampal neurons
# Assay type: cell-based
# Details: cultured hippocampal neurons
# Summary of the method: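 E18 rat hippocampal neurons were trypsin-dissociated and kept up to 4 weeks on poly-L-lysine over a glial monolayer in serum-free MEM with N2. Whole-cell clamp was done at 20–22 °C with a CsF pipette and a 30 mM NaCl bath containing Cd2+ and TEA, both pH 7.3. After 5 min at −90 mV, 25 ms steps to −10 mV were applied with P/4 leak subtraction. Test compound was superfused at 50 μM, then washed out.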
structure (smiles),measurement,value
"CC(C)c1cc(CCCCC(O)(C(N)=O)C(F)(F)F)cc(C(C)C)c1O (centres unmarked) [Compound 4, 2-Hydroxy-6-(4-hydroxy-3,5-diisopropyl-phenyl)-2-trifluoromethyl-hexanoic acid amide]",Reversibility of Na current block on washout,fully reversible
"CC(C)c1cc(CCCCCCC(O)(C(N)=O)C(F)(F)F)cc(C(C)C)c1O (centres unmarked) [Compound 5, 2-Hydroxy-8-(4-hydroxy-3,5-diisopropyl-phenyl)-2-trifluoromethyl-octanoic acid amide]",Reversibility of Na current block on washout,fully reversible
